Reference: ChEMBL document CHEMBL4834426, “Antimalarial Benzimidazole Derivatives Incorporating Phenolic Mannich Base Side Chains Inhibit Microtubule and Hemozoin Formation: Structure-Activity Relationship and In Vivo Oral Efficacy Studies” (J Med Chem, 2021)
In brackets after ≈: the same amount, converted by molar mass. Activity calls are given as the source filed them. The rule behind the calls is not given here.

Assays:
[1] = test system: Plasmodium falciparum; test: Antiplasmodial activity against […] Plasmodium falciparum NF54 late gametocytes transfected with GFP-Luc […] incubated for 48 hrs by microscopy based luciferase reporter gene assay relative to control; format: functional, organism-based; conditions: NF54, 48 h
Outline: (§1)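 Transgenic NF54-Pfs16-GFP-Luc gametocytes, read by luciferase reporter. Early assays were set up on day 5 (50% stage II/50% stage III) and late assays on day 10 (40% stage IV/60% stage V). Luciferin was added to lysates at room temperature and bioluminescence read. Methylene blue (5 μM) was the reference. Single-point screens at 1 and 5 μM used n=1 in technical triplicate. IC₅₀ came from a normalized nonlinear fit, n≥3 in triplicate.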

[2] = test system: Plasmodium falciparum; test: Antimalarial activity against asexual blood stage multi drug-resistant Plasmodium falciparum K1 infected in erythrocytes assessed as reduction in parasitemia incubated up to 72 hrs by [3H]hypoxanthine incorporation assay; format: functional, organism-based
Outline: (§2)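 [³H]-Hypoxanthine incorporation assay (modified) on asexual blood-stage P. falciparum in vitro. IC₅₀ values are means of ≥2 independent experiments.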

[3] = test system: Plasmodium falciparum; test: Antiplasmodial activity against […] Plasmodium falciparum NF54 early gametocytes transfected with GFP-Luc […] at 5 uM incubated for 48 hrs by microscopy based luciferase reporter gene assay relative to control; format: functional
Outline: (§3)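 NF54-Pfs16-GFP-Luc gametocytes, assays set up day 5 (early, stage II/III) or day 10 (late, stage IV/V). Culture at 2−3% gametocytemia, 1.5% hematocrit, 48 h drug exposure at 37 °C under 90% N₂/5% O₂/5% CO₂. Lysates mixed with luciferin; bioluminescence read with 10 s integration. Dual-point: one biological repeat in technical triplicate. Methylene blue (5 μM) reference.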

[4] = Resistance index, ratio of IC50 for antimalarial activity against asexual blood stage multi drug-resistant Plasmodium falciparum K1 to IC50 for antimalarial activity against asexual blood stage drug-sensitive Plasmodium falciparum NF54; format: functional
Outline: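 Resistance index is IC₅₀(K1)/IC₅₀(NF54). Both IC₅₀s came from the [³H]-hypoxanthine incorporation assay, as means of ≥2 independent experiments.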

[5] = Metabolic stability in mouse liver microsomes assessed as compound remaining at 1 uM incubated for 30 mins by LC-MS/MS analysis; format: ADME, Microsome; conditions: read-out: Stabilty
Outline: (§4)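 Single-point design: 1 μM compound with 0.4 mg/mL liver microsomes in 0.1 M phosphate buffer pH 7.4 for 30 min. Quenched with ice-cold acetonitrile containing carbamazepine internal standard, centrifuged, analyzed by LC−MS/MS. Percent remaining from internal-standard-corrected peak areas at 30 min versus 0 min. Propranolol, midazolam and MMV390048 as controls.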

[6] = Selectivity index, ratio of IC50 for Cytotoxicity against CHO cells assessed as inhibition of cell viability by MTT assay to IC50 for antimalarial activity against asexual blood stage Plasmodium falciparum NF54 assessed as reduction in parasitemia incubated up to 72 hrs by [3H]hypoxanthine incorporation assay; format: toxicity, cell-based; conditions: hamster, read-out: Selectivity Index
Outline: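 Selectivity index is IC₅₀(CHO)/IC₅₀(NF54). […] IC₅₀ came from nonlinear dose-response fitting. Parasite IC₅₀ came from the [³H]-hypoxanthine assay.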

[7] = Kinetic solubility of the compound in pH 6.5 incubated for 24 hrs by HPLC-DAD analysis; format: physicochemical; conditions: buffer, read-out: Kinetic_solubility
Outline: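 Miniaturized shake-flask method. 10 mM DMSO stock dried down, phosphate buffer pH 6.5 added, shaken 24 h at 25 °C. Centrifuged 3500g for 15 min; supernatant analyzed by HPLC-DAD against 10−220 μM DMSO calibration curve. Reserpine, hydrocortisone and MMV390048 as controls.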

[8] = test system: Plasmodium falciparum; test: Antiplasmodial activity against […] Plasmodium falciparum NF54 early gametocytes transfected with GFP-Luc […] at 1 uM incubated for 48 hrs by microscopy based luciferase reporter gene assay relative to control; format: functional; outline: as §3
[9] = test system: Plasmodium falciparum; test: Antiplasmodial activity against […] Plasmodium falciparum NF54 late gametocytes transfected with GFP-Luc […] at 1 uM incubated for 48 hrs by microscopy based luciferase reporter gene assay relative to control; format: functional; outline: as §3
[10] = Metabolic stability in human liver microsomes assessed as compound remaining at 1 uM incubated for 30 mins by LC-MS/MS analysis; format: ADME, Microsome; conditions: read-out: Stabilty; outline: as §4
[11] = test system: Plasmodium falciparum; test: Antiplasmodial activity against […] Plasmodium falciparum NF54 late gametocytes transfected with GFP-Luc […] at 5 uM incubated for 48 hrs by microscopy based luciferase reporter gene assay relative to control; format: functional; outline: as §3
[12] = test system: Plasmodium falciparum; test: Antimalarial activity against asexual blood stage drug-sensitive Plasmodium falciparum NF54 infected in erythrocytes assessed as reduction in parasitemia incubated up to 72 hrs by [3H]hypoxanthine incorporation assay; format: functional, organism-based; outline: as §2
[13] = test system: Plasmodium falciparum; test: Antiplasmodial activity against […] Plasmodium falciparum NF54 early gametocytes transfected with GFP-Luc […] incubated for 48 hrs by microscopy based luciferase reporter gene assay relative to control; format: functional, organism-based; conditions: NF54, 48 h; outline: as §1
[14] = test system: CHO; test: Cytotoxicity against CHO cells assessed as inhibition of cell viability by MTT assay; format: cell-based; conditions: Cricetulus griseus
[15] = Metabolic stability in rat liver microsomes assessed as compound remaining at 1 uM incubated for 30 mins by LC-MS/MS analysis; format: ADME, Microsome; conditions: read-out: Stabilty; outline: as §4
[16] = test system: Hemozoin; test: Inhibition of Beta-hematin in early ring stage Plasmodium falciparum parasitized red blood cells assessed as hemozoin formation formation after 32 hrs by Giemsa staining based haemocytometric counting method
[17] = test system: Hemozoin; test: Inhibition of beta-hematin formation […] incubated for 5 hrs by NP40 detergent-mediated assay
Outline: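 Cell-free β-hematin formation assay in NP-40 (305.5 μM) lipid-mimic medium. Compounds from 20 mM stock serially diluted across wells, in duplicate. Hematin suspended in 1 M acetate buffer pH 4.8; plates incubated ~5 h at 37 °C. Then pyridine solution (with HEPES pH 7.4) and acetone added; absorbance at 405 nm. IC₅₀ by curve fit.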

[18] = test system: Plasmodium berghei; test: Antimalarial activity against GFP-transfected Plasmodium berghei ANKA infected in NMRI mouse model assessed as reduction in parasitemia at 50 mg/kg, po dosed 4 times relative to control; format: functional; set-up: scale not given: the % may be the effect or the level left
Outline: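 Mice (n = 3) infected with GFP-transfected P. berghei ANKA. Compound in 70% Tween-80/30% ethanol, diluted 10-fold in water, given orally at 4, 24, 48 and 72 h post-infection. Blood taken day 4 (96 h); parasitemia by flow cytometry, detection limit 0.1%. Activity = difference in mean % parasitemia between control and treated, as % of control.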

[19] = Inhibition of tubulin polymerization in asexual blood stage Plasmodium falciparum NF54

SMILES	IC50 [1] [nM]	IC50 [2] [nM]	inhibition at 5 µM [3] [%]	Ratio IC50 [4]	remaining at 0.5 h, 1 µM [5] [%]	selectivity ratio at 72 h [6]	solubility kinetic at 24 h [7] [µM]	inhibition at 1 µM [8] [%]	inhibition at 1 µM [9] [%]	remaining at 0.5 h, 1 µM [10] [%]	inhibition at 5 µM [11] [%]	IC50 [12] [nM]	IC50 [13] [nM]	IC50 [14] [nM]	remaining at 0.5 h, 1 µM [15] [%]	Activity [16]	IC50 [17] [nM]	Activity [18] [%]	IC50 [19] [nM]
CCNCc1cc(C)cc(Nc2nc3cc(F)c(F)cc3n2Cc2ccc(C(F)(F)F)cc2)c1O	2330	130	94	0.5	93	7.84	16 (≈ 7.85 µg/mL)	86	0	99	24	260	210	2040	77	–	–	–	–
CCN(CC)Cc1cc(Cl)cc(Nc2nc3ccccc3n2Cc2ccc(C(F)(F)F)cc2)c1O	1900	50	89	0.33	–	> 333	–	69	2	–	10	150	56	> 50000	–	–	–	–	–
CCNCc1cc(Cl)cc(Nc2nc3ccccc3n2Cc2ccc(C(F)(F)F)cc2)c1O	> 5000	110	91	0.39	73	121	12 (≈ 5.7 µg/mL)	66	0	94	8	280	430	33800	66	inactive	33300	<40	–
COc1cc2c(c(OC)c1OC)-c1ccc(OC)c(=O)cc1[C@@H](NC(C)=O)CC2 [COLCHICINE]	–	–	–	–	–	–	–	–	–	–	–	–	–	–	–	–	–	–	10000
CCN(CC)Cc1c(Cl)ccc(Nc2nc3ccccc3n2Cc2ccc(C(F)(F)F)cc2)c1O	–	380	59	0.21	–	> 27	–	7	5	–	1	1840	3060	> 50000	–	–	–	–	–
CCN(CC)Cc1cc(C)cc(Nc2nc3ccccc3n2Cc2ccc(F)cc2)c1O	–	210	97	0.38	–	34	–	81	41	–	58	550	880	18700	–	–	–	–	–
CC(C)(C)NCc1cc(Cl)cc(Nc2nc3ccccc3n2Cc2ccc(C(F)(F)F)cc2)c1O	–	60	92	0.21	36	130	< 5	44	0	81	0	280	590	36300	9	–	–	–	–
CCN(CC)Cc1cccc(Nc2nc3ccccc3n2Cc2ccc(F)cc2)c1O	–	180	91	0.5	–	> 136	–	65	36	–	58	360	2230	> 50000	–	–	–	–	–
